Results pooled from the literature.
Target: Phosphatidylinositol 5-phosphate 4-kinase type-2 beta (PIP4K2B, Homo sapiens, UniProt P78356)
Sequence (P78356 1-416, as in one of the studies): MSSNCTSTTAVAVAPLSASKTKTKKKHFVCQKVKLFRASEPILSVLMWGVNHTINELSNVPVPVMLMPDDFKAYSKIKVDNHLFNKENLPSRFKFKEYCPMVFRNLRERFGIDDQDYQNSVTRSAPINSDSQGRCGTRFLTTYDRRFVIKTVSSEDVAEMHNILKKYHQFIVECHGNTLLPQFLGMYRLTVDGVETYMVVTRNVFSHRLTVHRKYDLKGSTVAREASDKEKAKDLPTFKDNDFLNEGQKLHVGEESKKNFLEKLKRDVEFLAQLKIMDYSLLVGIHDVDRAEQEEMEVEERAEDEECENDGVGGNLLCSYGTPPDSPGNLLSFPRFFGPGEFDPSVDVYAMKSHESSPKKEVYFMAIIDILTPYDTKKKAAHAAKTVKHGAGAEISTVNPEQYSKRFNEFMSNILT

The remaining binding of `Cn1nc(C(F)(F)F)cc1-c1cnc(N2CCc3cc(S(=O)(=O)Nc4c(F)cc(Cl)cc4F)cc(N4CCCC4=O)c32)nc1` is reported as 100% (cell-free assay, competition with immobilised ligand; 1 µM).
The remaining binding of `C[C@@H](c1ccc(-n2cnc3c(N)ncnc32)cc1)N1CCc2nn(C)c(Cc3ccccc3)c2C1=O` is reported as 69% (binding, competition with immobilised ligand; 0.1 µM).
`Cc1c(NC(=O)c2cc(C(N)=O)nc3cc(F)ccc23)c(C(F)(F)F)nn1Cc1ccc(C(C)(C)C)cc1` has a remaining binding of 91% (cell-free assay, competition with immobilised ligand; 1 µM).
`FC(F)(F)Oc1cccc(-c2cnc3ccc(-c4ccncc4)nn23)c1` has a remaining binding of 100% (cell-free assay, competition with immobilised ligand; 5 µM).
With `O=C(c1ccc(Nc2ncc(Cl)c(-c3cc4ccccc4s3)n2)cc1)N1CCC(N2CCCC2)CC1` the remaining binding was 7.1% (binding, competition with immobilised ligand; 1 µM).
The remaining binding of `COc1cnc(Nc2cccc(S(N)(=O)=O)c2)nc1N1CCN(c2ccccc2)C(=O)C1` is reported as 100% (binding, competition with immobilised ligand; 1 µM).
With `CC1CCCN1c1nccc(-c2cnn3ncccc23)n1` (stereo not drawn) the remaining binding was 100% (binding; 1 µM).
The remaining binding of `O=C(NCC1CCOCC1)c1n[nH]cc1NC(=O)c1c(F)cccc1F` is reported as 100% (binding, competition with immobilised ligand; 1 µM).
For `N[C@@H]1CCN(c2nccc(-c3cnn4ncccc34)n2)C1`, the remaining binding was 100% (binding; 1 µM).
`C[C@@]1(Cc2ccc(C#N)cc2)C(=O)N(c2cc(Cl)cc(Cl)c2)c2ncc(C(=O)NC3(c4nc(C5CCC5)no4)CC3)n21` gave a remaining binding of 97% (cell-free assay, competition with immobilised ligand; 1 µM).
`CCN1CCN(Cc2ccc(C(=O)Nc3ccc(C)c(Oc4ccc5c(c4)CC(=O)N5)c3)cc2C(F)(F)F)CC1` has a remaining binding of 100% (binding, competition with immobilised ligand; 1 µM).
With `Cc1nc(NC(=O)N2CCC[C@H]2C(N)=O)sc1-c1ccnc(C(C)(C)C(F)(F)F)c1` the remaining binding was 100% (binding, competition with immobilised ligand; 10 µM).
With `CN(CCCC(F)(F)F)c1nccc(-c2cnn3ncccc23)n1` the remaining binding was 57% (binding; 1 µM).
The remaining binding of `C[C@@H](c1cccc(C#N)c1)n1cc(Cl)cc(C(N)=O)c1=N` is reported as 73% (cell-free assay, competition with immobilised ligand; 1 µM).
The remaining binding of `Nc1ncc2c(n1)-c1c([nH]c3ccc(C#CC4CC4)cc13)CCCC2` is reported as 86% (binding, competition with immobilised ligand; 1 µM).
`CNCc1ccccc1-c1csc([C@H](C)Nc2nc(C)nc3cc(OC)c(OC)cc23)c1` has a remaining binding of 100% (cell-free assay, competition with immobilised ligand; 1 µM).
For `O=C(NCCCN1CCOCC1)c1ccc(Nc2nccc(-c3cc4ccccc4s3)n2)cc1`, the remaining binding was 11% (binding, competition with immobilised ligand; 1 µM).
For `Cc1cc(C)c(-n2ccn3nc(-c4cccnc4)cc23)cc1NC(=O)c1cc(C#N)cc(S(F)(F)(F)(F)F)c1`, the remaining binding was 52.2% (cell-free assay, competition with immobilised ligand; 0.1 µM).
With `c1cnn2ncc(-c3ccnc(N4CCC45COC5)n3)c2c1` the remaining binding was 58% (binding; 1 µM).
For `C[C@H](c1ccnc(Nc2nc3ccc(-c4cc(N(C)C)ncn4)cc3[nH]2)c1)N1CCN(C(=O)CC(F)(F)F)CC1`, the remaining binding was 75% (cell-free assay, competition with immobilised ligand; 0.1 µM).
`F[C@@H]1CCN(c2nccc(-c3cnn4ncccc34)n2)C1` has a remaining binding of 79% (binding; 1 µM).
`COc1cc(Nc2nccc(-c3cnn4nc(OC)ccc34)n2)cc(C(F)(F)F)c1` gave a remaining binding of 50% (binding, competition with immobilised ligand; 1 µM).
The remaining binding of `CN(C)c1nccc(-c2cnn3ncccc23)n1` is reported as 100% (binding; 1 µM).
`O=C(c1ccc(Nc2ncc(Cl)c(-c3ccc(Cl)s3)n2)cc1)N1CCC(N2CCCC2)CC1` gave a remaining binding of 1.9% (binding, competition with immobilised ligand; 1 µM).
